{"source": "ChEMBL document CHEMBL4229550", "about": "“An antimycobacterial pleuromutilin analogue effective against dormant bacilli” (Bioorg Med Chem, 2018)", "key": {"[1]": {"test": "Cmax in Balb/c mouse lung at 30 mg/kg, po", "format": "ADME, organism-based", "design": "dose 30 mg/kg, route oral"}, "[2]": {"system": "Escherichia coli", "test": "Inhibition of protein translation/transcription in Escherichia coli S30 cell extract using circular DNA with pBESTluc after 60 mins by luciferase reporter gene assay", "format": "functional", "conditions": "1 h", "method_in_brief": "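E. coli S30 circular-DNA coupled transcription/translation kit with the pBESTluc template (firefly luciferase under the tac promoter). S30 extract, amino acids and premix are combined with compound in DMSO, and the reaction is started with DNA. Incubation is 60 min at 37 °C, stopped on ice, then luciferase luminescence is read.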"}, "[3]": {"system": "Acinetobacter baumannii", "test": "Antibacterial activity against Acinetobacter baumannii ATCC 19606 incubated for 24 hrs under aerobic condition by MABA", "format": "functional", "conditions": "ATCC 19606 = CIP 70.34 = JCM 6841, 24 h, read-out: MIC100", "method_in_brief": "(§1)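 Mid-log cultures at OD 0.5 were exposed to serial dilutions under aerobic conditions at 37 °C for 24 h. Resazurin was then added from a 0.08% stock for 1 h. MIC100 was the lowest concentration where the dye stayed blue (pink means growth). Absorbance was also read at 570 and 600 nm.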"}, "[4]": {"test": "Cmax in Balb/c mouse serum at 30 mg/kg, po", "format": "ADME, organism-based", "design": "dose 30 mg/kg, route oral", "method_in_brief": "(§2)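 Single oral dose of 30 mg/kg in BALB/c mice (n = 6). Serum PK parameters were t1/2, tmax, Cmax and AUC over 0–24 h and to infinity. Oral bioavailability F was calculated against the 3 mg/kg IV dose.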"}, "[5]": {"test": "Solubility in water at 10 mg after 24 hrs by HPLC analysis", "format": "physicochemical"}, "[6]": {"test": "Half life in Balb/c mouse at 30 mg/kg, po", "format": "ADME, organism-based", "conditions": "in vivo", "method_in_brief": "(§3)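 Single 30 mg/kg oral dose in six BALB/c mice; serum half-life and tmax are derived from the concentration–time profile.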"}, "[7]": {"system": "Erythrocyte", "test": "Hemolytic activity in sheep erythrocytes after 2 hrs", "format": "ADME, cell-based", "conditions": "Ovis aries", "method_in_brief": "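Washed heparinized sheep erythrocytes at 3% in buffer pH 7.4 were treated with 2–200 µg/mL for 2 h at 37 °C with gentle shaking. Triton X-100 (0.01–1%) was the positive control and PEG:H2O diluent the negative control. Released hemoglobin was read at OD540 and % hemolysis calculated against both controls.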"}, "[8]": {"system": "Staphylococcus aureus", "test": "Antibacterial activity against Staphylococcus aureus ATCC 25923 incubated for 24 hrs under aerobic condition by MABA", "format": "functional", "conditions": "ATCC 25923, 24 h, read-out: MIC100", "method_in_brief": "as §1"}, "[9]": {"system": "Mycolicibacterium smegmatis", "test": "Antibacterial activity against Mycobacterium smegmatis ATCC 607 incubated for 48 hrs under aerobic condition by MABA", "format": "functional", "conditions": "ATCC 607, 48 h, read-out: MIC100", "method_in_brief": "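Mid-log culture at OD 0.5 was incubated with serial dilutions aerobically at 37 °C for 48 h. Resazurin was then added from a 0.08% stock for 1 h. MIC100 was the lowest concentration that stayed blue; absorbance was also read at 570/600 nm.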"}, "[10]": {"test": "AUC (0 to 24 hrs) in Balb/c mouse serum at 30 mg/kg, po", "format": "ADME, organism-based", "design": "time < 24 hr, dose 30 mg/kg, route oral", "method_in_brief": "as §2"}, "[11]": {"test": "AUC (0 to 24 hrs) in Balb/c mouse lung at 30 mg/kg, po", "format": "ADME, organism-based", "design": "dose 30 mg/kg, time < 24 hr, route oral", "conditions": "in vivo"}, "[12]": {"test": "Tmax in Balb/c mouse at 30 mg/kg, po", "format": "ADME, organism-based", "conditions": "in vivo", "method_in_brief": "as §3"}, "[13]": {"system": "Enterococcus faecalis", "test": "Antibacterial activity against Enterococcus faecalis ATCC 349 incubated for 24 hrs under aerobic condition by MABA", "format": "functional", "conditions": "ATCC 349, 24 h, read-out: MIC100", "method_in_brief": "as §1"}, "[14]": {"system": "Enterococcus faecalis", "test": "Bactericidal activity against Enterococcus faecalis ATCC 349 incubated for 24 hrs under aerobic condition by MABA", "format": "functional", "conditions": "ATCC 349, 24 h"}, "[15]": {"system": "Escherichia coli", "test": "Bactericidal activity against Escherichia coli ATCC 10798 incubated for 24 hrs under aerobic condition by MABA", "format": "functional", "conditions": "ATCC 10798, 24 h"}, "[16]": {"test": "Apparent permeability from basolateral to apical side in human Caco2 cells at 10 uM after 2 hrs by LC-MS/MS analysis", "format": "ADME, cell-based", "conditions": "caco-2, 2 h"}, "[17]": {"test": "AUC (0 to infinity) in Balb/c mouse at 30 mg/kg, po", "format": "ADME, organism-based", "design": "dose 30 mg/kg, route oral, time infinity", "conditions": "in vivo", "method_in_brief": "as §2"}, "[18]": {"system": "Staphylococcus aureus", "test": "Bactericidal activity against Staphylococcus aureus BAA 2094 incubated for 24 hrs under aerobic condition by MABA", "format": "functional", "conditions": "BAA 2094, 24 h"}, "[19]": {"test": "Apparent permeability from apical to basolateral side in human Caco2 cells at 10 uM after 2 hrs by LC-MS/MS analysis", "format": "ADME, cell-based", "conditions": "caco-2, 2 h"}, "[20]": {"system": "Enterococcus faecalis", "test": "Bactericidal activity against Enterococcus faecalis ATCC 19433 incubated for 24 hrs under aerobic condition by MABA", "format": "functional", "conditions": "ATCC 19433, 24 h"}, "[21]": {"system": "Mycolicibacterium smegmatis", "test": "Bactericidal activity against Mycobacterium smegmatis ATCC 607 incubated for 48 hrs under aerobic condition by MABA", "format": "functional", "conditions": "ATCC 607, 48 h"}, "[22]": {"system": "Mycobacterium tuberculosis", "test": "Bactericidal activity against replicating Mycobacterium tuberculosis H37Rv incubated for 15 days under aerobic condition by MABA", "format": "functional", "conditions": "360 h", "method_in_brief": "(§4)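 Mtb H37Rv grown in 7H9/OADC at 37 °C with shaking to OD600 0.5. The 0.5-OD culture is exposed aerobically to serial dilutions for 15 days at 37 °C. Resazurin (0.02% stock) is then added for 4 h at 37 °C with shaking.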"}, "[23]": {"system": "Bacillus subtilis", "test": "Antibacterial activity against Bacillus subtilis ATCC 6051 incubated for 24 hrs under aerobic condition by MABA", "format": "functional", "conditions": "ATCC 6051, 24 h, read-out: MIC100", "method_in_brief": "as §1"}, "[24]": {"system": "Mus musculus", "test": "AUC (0 to 24 hrs) in Balb/c mouse at 3 mg/kg, iv", "format": "ADME, organism-based", "design": "time < 24 hr, dose 3 mg/kg, route intravenous", "conditions": "in vivo", "method_in_brief": "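Single IV dose of 3 mg/kg in BALB/c mice (n = 3). Serum concentration-time data were used to derive t1/2, Cmax and AUC over 0–24 h and to infinity.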"}, "[25]": {"system": "Mycobacterium tuberculosis", "test": "Antibacterial activity against Mycobacterium tuberculosis Erdman infected in Balb/c mouse assessed as reduction in bacterial load in lungs at administered po for 3 weeks starting from 10 days post infection measured on day 21 post infection", "format": "functional, organism-based", "conditions": "Erdman = ATCC 35801", "method_in_brief": "(§5)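 Female BALB/c mice, 7–8 weeks old, are aerosol-infected with Mtb Erdman. From day 10 they receive oral gavage in water for three weeks, in groups of 5. Lungs and spleens are harvested at day 21 post-infection and plated for CFU. Efficacy is the log10 reduction in lung burden versus untreated (vehicle) controls.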"}, "[26]": {"system": "Staphylococcus aureus", "test": "Antibacterial activity against Staphylococcus aureus BAA 44 incubated for 24 hrs under aerobic condition by MABA", "format": "functional", "conditions": "BAA 44, 24 h, read-out: MIC100", "method_in_brief": "as §1"}, "[27]": {"system": "Streptococcus salivarius", "test": "Antibacterial activity against Streptococcus salivarius […] incubated for 24 hrs under aerobic condition by MABA", "format": "functional", "conditions": "read-out: MIC100", "method_in_brief": "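Resazurin was then added from a 0.08% stock for 1 h. MIC100 was the lowest concentration where the dye stayed blue (pink means growth). Absorbance was also read at 570 and 600 nm.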"}, "[28]": {"system": "Mycobacterium tuberculosis", "test": "Antibacterial activity against Mycobacterium tuberculosis Erdman infected in Balb/c mouse assessed as reduction in bacterial load in lungs at 50 mg/kg, po for 3 weeks starting from 10 days post infection measured on day 21 post infection", "format": "functional, Erdman = ATCC 35801", "method_in_brief": "as §5"}, "[29]": {"system": "Mycobacterium tuberculosis", "test": "Antibacterial activity against Mycobacterium tuberculosis", "format": "functional", "conditions": "read-out: MIC100", "method_in_brief": "as §4"}, "[30]": {"system": "Mycobacterium tuberculosis", "test": "Antibacterial activity against Mycobacterium tuberculosis Erdman infected in Balb/c mouse assessed as reduction in bacterial load in lungs at 200 mg/kg, po for 3 weeks starting from 10 days post infection measured on day 21 post infection", "format": "functional, Erdman = ATCC 35801", "method_in_brief": "as §5"}}}
{"smiles": "CC[C@]1(C)C[C@@H](OC(=O)CSC(C)(C)CNC(=O)[C@H](N)CC(C)C)[C@]2(C)[C@H](C)CC[C@]3(CC[C@@H](O)[C@H]32)[C@@H](C)[C@@H]1O", "values": [{"measurement": "Cmax", "setting": "[1]", "value": 6070, "unit": "ng/g"}, {"measurement": "IC50", "setting": "[2]", "value": 0.09, "unit": "µg/mL"}, {"measurement": "MIC", "setting": "[3]", "value": 1.56, "unit": "µg/mL"}, {"measurement": "Cmax", "setting": "[4]", "value": 2960, "unit": "ng/mL"}, {"measurement": "solubility", "setting": "[5]", "value": 104.7, "unit": "mg/mL"}, {"measurement": "half-life", "setting": "[6]", "value": 4.02, "unit": "h"}, {"measurement": "IC50", "setting": "[7]", "value": "> 200", "unit": "µM"}, {"measurement": "MIC", "setting": "[8]", "value": "> 25", "unit": "µg/mL"}, {"measurement": "MIC", "setting": "[9]", "value": 6.25, "unit": "µg/mL"}, {"measurement": "AUC(0-t) at 24 h", "setting": "[10]", "value": 2500, "unit": "ng·h/mL"}, {"measurement": "AUC", "setting": "[11]", "value": 66281, "unit": "ng·h/g"}, {"measurement": "Tmax", "setting": "[12]", "value": 0.83, "unit": "h"}, {"measurement": "MIC", "setting": "[13]", "value": "> 25", "unit": "µg/mL"}, {"measurement": "MBC", "setting": "[14]", "value": "> 25", "unit": "µg/mL"}, {"measurement": "MBC", "setting": "[15]", "value": "> 25", "unit": "µg/mL"}, {"measurement": "Papp", "setting": "[16]", "value": 18.3, "unit": "×10⁻⁶ cm/s"}, {"measurement": "AUC(0-inf)", "setting": "[17]", "value": 2890, "unit": "ng·h/mL"}, {"measurement": "MBC", "setting": "[18]", "value": "> 25", "unit": "µg/mL"}, {"measurement": "Papp", "setting": "[19]", "value": 3.39, "unit": "×10⁻⁶ cm/s"}, {"measurement": "MBC", "setting": "[20]", "value": 12.5, "unit": "µg/mL"}, {"measurement": "MBC", "setting": "[21]", "value": 25, "unit": "µg/mL"}, {"measurement": "MBC", "setting": "[22]", "value": 0.83, "unit": "µg/mL"}, {"measurement": "MIC", "setting": "[23]", "value": 25, "unit": "µg/mL"}, {"measurement": "AUC", "setting": "[24]", "value": 993, "unit": "ng·h/mL"}, {"measurement": "Activity", "setting": "[25]", "value": "Dose-dependent effect"}, {"measurement": "MIC", "setting": "[26]", "value": "> 25", "unit": "µg/mL"}, {"measurement": "MIC", "setting": "[27]", "value": 6.25, "unit": "µg/mL"}, {"measurement": "log(activity)", "setting": "[28]", "value": 0.03}, {"measurement": "MIC", "setting": "[29]", "value": "< 6.25", "unit": "µg/mL"}, {"measurement": "log(activity)", "setting": "[30]", "value": 0.47}]}
